The source of these data is ChEMBL document CHEMBL3526029, “Disposition and metabolism of GSK2251052 in humans: a novel boron-containing antibiotic” (Drug Metab Dispos, 2013).

The term Vdss denotes the apparent volume that relates the amount in the body to the concentration in plasma or blood. One may read the AUC as the area under the concentration-time curve, a measure of exposure.

Data set [1] in a line: Total drug recovery in healthy human at 1500 mg, iv infusion for 1 hr as single dose after 144 hrs. Type of data set: ADME, organism-based. Particulars: in vivo, read-out: Drug recovery.
A short description of data set [2]: Drug recovery in healthy human urine at 1500 mg, iv infusion for 1 hr as single dose after 72 hrs. Particulars: read-out: Drug recovery. The class given is ADME, organism-based.
A short description of data set [3]: Drug recovery in healthy human feces at 1500 mg, iv infusion for 1 hr as single dose after 120 hrs. The class given is ADME, organism-based. Particulars: read-out: Drug recovery. The gist of the method: (§1)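 Feces were collected at 24-h intervals through 336 h after a 1500 mg [14C] i.v. 1-h infusion. Samples were homogenised with water and duplicate aliquots combusted for LSC. For profiling, 0–120 h pools were extracted twice with acetonitrile:methanol:water:formic acid, reconstituted, and analysed by radio-HPLC. Values were reported as % dose.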

Data set [4] in a line: Drug recovery in healthy human urine at 1500 mg, iv infusion for 1 hr as single dose after 120 to 336 hrs by HPLC method. Type of data set: ADME, organism-based. The conditions noted are these: in the assay text read “0 to 120 hrs” for “120 to 336 hrs”, read-out: Drug recovery. A digest of the protocol: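 Urine pooled by weight per subject over 0–120 h; 120–336 h pools from all subjects combined into one composite. Centrifuged at ~21,000g, then supernatant profiled by HPLC (Atlantis T3, ammonium acetate pH 4.5/methanol, 30°C) with radiochemical detection plus MS identification. Results are % of dose, corrected for centrifugation recovery measured by triplicate LSC.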

Data set [5] is described as follows: Drug metabolism in cynomolgus monkey liver S9 fraction assessed as (S)-3-(3-(aminomethyl)-1-hydroxy-1,3-dihydrobenzo[c][1,2]oxaborol-7-yloxy)propanoicacid formation at 50 to 500 uM after 3 hrs by liquid scintillation counting in presence of NADPH regeneration system. Type of data set: ADME, subcellular, Macaca fascicularis. Particulars: s9, 3 h.
Data set [6] in a line: Total drug recovery in healthy human at 1500 mg, iv infusion for 1 hr as single dose after 264 hrs. The conditions noted are these: in vivo, read-out: Drug recovery. Type of data set: ADME, organism-based. The gist of the method: (§2)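 Six healthy adult males, fasted ≥10 h, got one 1500 mg [14C]GSK2251052 dose ([…], 0.56 MBq) as a constant-rate 1-h IV infusion in 0.9% NaCl. Urine was collected at 0–6, 6–12 and 12–24 h, then in 24-h blocks to 336 h; feces in 24-h blocks. Urine was counted directly by LSC; feces were homogenized and combusted in duplicate before LSC. Cumulative recovery is given as mean % of dose.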

The nature of data set [7]: Drug recovery in healthy human feces at 1500 mg, iv infusion for 1 hr as single dose after 72 hrs. The class given is ADME, organism-based. The conditions noted are these: read-out: Drug recovery.
Data set [8] is described as follows: Drug recovery in healthy human feces at 1500 mg, iv infusion for 1 hr as single dose after 48 hrs. The class given is ADME, organism-based. Particulars: read-out: Drug recovery.
Data set [9] can be described thus: Drug recovery in healthy human feces at 1500 mg, iv infusion for 1 hr as single dose after 192 hrs. The conditions noted are these: faeces, read-out: Drug recovery. Type of data set: ADME, organism-based.
Data set [10] in a line: Drug recovery in healthy human feces assessed as total radioactivity at 1500 mg, iv infusion for 1 hr as single dose after 120 to 336 hrs by HPLC method. Type of data set: ADME, organism-based. Particulars: in vivo, in the assay text read “0 to 120 hrs” for “120 to 336 hrs”. A digest of the protocol: as §1
Data set [11] in a line: Drug metabolism in cynomolgus monkey kidney S9 fraction assessed as (S)-3-(3-(aminomethyl)-1-hydroxy-1,3-dihydrobenzo[c][1,2]oxaborol-7-yloxy)propanoicacid formation at 50 to 500 uM after 3 hrs by liquid scintillation counting in presence of NAD+. Particulars: s9, 3 h. Type of data set: ADME, Macaca fascicularis. The gist of the method: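 [14C]GSK2251052 was incubated in triplicate for 1 or 3 h at 37°C with 4 mg/ml S9 (monkey liver, lung or kidney; human liver), liver cytosol or liver microsomes and 7.5 mM NAD+. Buffer was pyrophosphate at pH 7.4, 8.4 or 8.8. Controls lacked cofactor or enzyme. Reactions were quenched with acetonitrile, counted by LSC, and pooled for radio-HPLC.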

The nature of data set [12]: Total drug recovery in healthy human at 1500 mg, iv infusion for 1 hr as single dose after 312 hrs. Type of data set: ADME, organism-based. The conditions noted are these: in vivo, read-out: Drug recovery. The gist of the method: as §2
Data set [13] relates to Plasma. Briefly: Half life in healthy human plasma assessed as radioactivity at 1500 mg, iv infusion for 1 hr as single dose. The class given is ADME, organism-based. The conditions noted are these: in vivo. A digest of the protocol:
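Healthy men got a single 1500 mg [14C] dose by 1 h i.v. infusion. K2EDTA blood was sampled up to 336 h. Radioactivity in blood and plasma was measured by LSC, with AMS for plasma below LLQ. Parent and M3 were measured by LC/MS/MS (5–10,000 ng/ml range). Noncompartmental analysis used actual times, with t1/2 = ln2/λz and Tmax observed directly, timed from infusion start.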

The subject of data set [14] is Plasma. Briefly: Clearance in healthy human plasma assessed as radioactivity at 1500 mg, iv infusion for 1 hr as single dose. Type of data set: ADME, organism-based. The conditions noted are these: in vivo. A digest of the protocol:
(§3)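 Six fasted healthy men received 1500 mg [14C]GSK2251052 as a 1-h i.v. infusion. Blood and plasma were sampled from predose to 336 h after infusion start. Radioactivity was counted by LSC; plasma below 870 ng eq/ml was reanalysed by accelerator MS, with predose background subtracted. Noncompartmental analysis used actual sampling times, linear-up/log-down trapezoids and CL = dose/AUC(0-∞).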

Data set [15] in a line: Drug metabolism in healthy human urine assessed as 3-(3-(2-amino-1-hydroxyethyl)-2-hydroxyphenoxy)propanoic acid formation at 1500 mg, iv infusion for 1 hr as single dose by mass spectrometry. Type of data set: ADME, organism-based. Particulars: in vivo. The gist of the method: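 Urine was collected through 336 h after a 1500 mg [14C] i.v. 1-h infusion to six men. Samples were pooled by weight (0–120 h per subject; 120–336 h composite) and centrifuged. Profiling used HPLC (Atlantis T3, ammonium acetate pH 4.5/methanol, 30°C) with fraction radioactivity counting. Identity came from Orbitrap positive-ion accurate mass. Values were given as % dose, corrected for recovery.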

The nature of data set [16]: Drug recovery in healthy human urine at 1500 mg, iv infusion for 1 hr as single dose after 144 hrs. The class given is ADME, organism-based. Particulars: read-out: Drug recovery.
Data set [17] can be described thus: Drug recovery in healthy human urine at 1500 mg, iv infusion for 1 hr as single dose after 24 hrs. Type of data set: ADME, organism-based. The conditions noted are these: read-out: Drug recovery.
Data set [18] in a line: Total drug recovery in healthy human at 1500 mg, iv infusion for 1 hr as single dose after 240 hrs. Type of data set: ADME, organism-based. The conditions noted are these: in vivo, read-out: Drug recovery. The gist of the method: as §2
A short description of data set [19]: Drug recovery in healthy human urine at 1500 mg, iv infusion for 1 hr as single dose after 48 hrs. Type of data set: ADME, organism-based. Particulars: read-out: Drug recovery.
The test system of data set [20] is Plasma. The data set is described as follows: Volume of distribution at steady state in healthy human plasma assessed as radioactivity at 1500 mg, iv infusion for 1 hr as single dose. The conditions noted are these: in vivo. Type of data set: ADME, organism-based. A digest of the protocol:
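Healthy males got a 1500 mg [14C] dose as a 1-h IV infusion. K2EDTA blood was taken at serial times to 336 h. Radioactivity in blood and plasma was measured by LSC; plasma below 870 ng eq/ml was re-measured by accelerator mass spectrometry. Vss = CL × MRT, with CL = dose/AUC(0-∞), from noncompartmental analysis on actual times.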

A short description of data set [21]: Drug recovery in healthy human urine at 1500 mg, iv infusion for 1 hr as single dose after 216 hrs. Type of data set: ADME, organism-based. Particulars: read-out: Drug recovery.
A further data set relates to Blood. The data set is described as follows: AUC (0 to t) in healthy human whole blood assessed as radioactivity at 1500 mg, iv infusion for 1 hr as single dose. Particulars: in vivo. The class given is ADME, organism-based. A digest of the protocol: as §3
A short description of data set [22]: Drug recovery in healthy human urine at 1500 mg, iv infusion for 1 hr as single dose after 168 hrs. Particulars: read-out: Drug recovery. Type of data set: ADME, organism-based.
The test system of data set [23] is Plasma. Briefly: AUC (0 to infinity) in healthy human plasma assessed as radioactivity at 1500 mg, iv infusion for 1 hr as single dose. Type of data set: ADME, organism-based. Further details: dose 1500 mg, time infinity, route intravenous. Particulars: in vivo. A digest of the protocol: as §3

On to `Cl.N[14CH2][C@H]1OB(O)c2c(OCCCO)cccc21`, for which the dose excreted at 144 h turned out to be 92.6% in data set [1] and 85.1% in data set [16]. The results for the dose excreted at 72 h in data set [2] and in [7] were 76.9% and 4.3%, respectively. The dose excreted at 120 h in data set [3] was determined as 7.3%. In addition, the dose excreted in data set [4] worked out at 28.9%. Also, the Drug metabolism entry in [5] and in data set [11] was “metabolite_not_detected” in each case. The dose excreted at 264 h in data set [6] was 97%. For the same compound, the dose excreted at 48 h in data set [8] was 1.3%; in [19], 69.2%. The dose excreted at 192 h in data set [9] was 7.6%. Moreover, the Drug recovery is 6% in data set [10] and “metabolite_detected” in data set [15]. The dose excreted at 312 h in data set [12] turned out to be 97.8%. Moreover, the t1/2 with Plasma [13] amounted to 96 h. Also, in the data set with Plasma [14], the CL came to 7.7 L/h. Moreover, the dose excreted at 24 h in [17] was determined as 51.2%. Moreover, the dose excreted at 240 h in data set [18] was found to be 96.4%. In addition, the Vdss with Plasma [20] is 348 L. Besides, in data set [21], the dose excreted at 216 h worked out at 88.2%. Further, the AUCt in the data set on Blood amounted to 141 µg·h/mL. Also, the dose excreted at 168 h in data set [22] was determined as 86.4%. Moreover, in the data set on Plasma [23], the AUC worked out at 195 µg·h/mL.
